Reference: ChEMBL document CHEMBL4373698, “Biosynthesis of Nonimmunosuppressive FK506 Analogues with Antifungal Activity” (J Nat Prod, 2019)
Converted amounts (≈) assume the structure as drawn. The source made the active and inactive calls. No cut-off for these calls is given here.

Columns and labels:
[1] = system: Aspergillus fumigatus; experiment: Antifungal activity against Aspergillus fumigatus Af293 after 48 hrs by EUCAST-based microdilution assay; assay type: functional, organism-based; settings: Af293, 48 h
How it was run: (§1)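 Af293 conidia at 10^5/mL in RPMI (8.4 g/L RPMI1640, 34.5 g/L MOPS, 20 g/L dextrose, pH 7) per EUCAST broth microdilution; 2-fold serial dilutions from 10 μg/mL; 35 °C, 48 h; OD600 read. % growth versus no-inhibitor wells after medium-only background subtraction; IC50 derived from growth curves.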

[2] = Immunosuppressive activity against […] mouse CD4-positive T cell cells assessed as inhibition of CD3/CD28-induced cell proliferation after 72 hrs by FACS analysis
How it was run: (§2)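 Spleen cells from 6–8-week B6J mice, red cells lysed; CD4+ T cells labelled with CellTrace Violet at isolation. Stimulated with anti-CD3/CD28 beads with compound for 72 h; stained for CD4 and CD44 plus near-IR live/dead dye; proliferation read by flow cytometry; IC50 from curves.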

[3] = system: Cryptococcus neoformans; experiment: Antifungal activity against Cryptococcus neoformans H99 after 48 hrs by EUCAST-based microdilution assay; assay type: functional, organism-based; settings: var grubii H99 
How it was run: (§3)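 H99 grown in YPD at 30 °C for 20 h, then seeded at OD600 0.01 in RPMI-MOPS-dextrose pH 7 (EUCAST microdilution). Analogues added as 2-fold dilutions from 10 μg/mL; 37 °C, 48 h; OD600 read. Growth expressed relative to no-inhibitor wells after background subtraction; IC50 calculated.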

[4] = system: Candida albicans; experiment: Antifungal activity against Candida albicans SC5314 after 24 hrs by XTT assay; assay type: functional, organism-based; settings: SC5314, 24 h
How it was run: (§4)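 SC5314 grown in YPD at 30 °C for 16 h, washed twice and resuspended in PBS. Seeded at 1.25 × 10^5 cells per well in 100% FBS with 2-fold dilutions from 10 μg/mL; 37 °C, 24 h. XTT (500 μg/mL in PBS, menadione final 10 μM) added, 2 h at 37 °C in the dark; OD490 read; IC50.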

[5] = system: Cryptococcus neoformans; experiment: Synergistic antifungal activity against Cryptococcus neoformans H99 assessed as FIC index in presence of fluconazole after 48 hrs by checker board assay; assay type: functional, var grubii H99
How it was run: (§5)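 Checkerboard with fluconazole: H99 grown overnight in YPD at 30 °C, seeded at OD600 0.01 in RPMI 1640 per EUCAST. Test agent 2-fold serially diluted. FIC index calculated per strain; ≤0.5 synergy, >0.5–1.0 additive, >1.0–2.0 no interaction, >2.0 antagonism.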

[6] = system: Cryptococcus neoformans; experiment: Antifungal activity against Cryptococcus neoformans harboring frr1 deletion mutant at 30 ug/ml; assay type: functional, organism-based
[7] = system: Cryptococcus neoformans; experiment: Synergistic antifungal activity against Cryptococcus neoformans H99 in presence of 2.5 ug/ml fluconazole after 48 hrs by checker board assay; assay type: functional, organism-based; settings: var grubii H99 
[8] = Immunosuppressive activity against […] mouse CD4-positive T cells assessed as inhibition of CD3/CD28-induced cell proliferation; how it was run: as §2
[9] = system: Cryptococcus neoformans; experiment: Antifungal activity against Cryptococcus neoformans H99; assay type: functional, organism-based; settings: var grubii H99; how it was run: as §3
[10] = system: Aspergillus fumigatus; experiment: Antifungal activity against Aspergillus fumigatus Af293; assay type: functional, organism-based; how it was run: as §1
[11] = system: Candida albicans; experiment: Antifungal activity against Candida albicans SC5314; assay type: functional, organism-based; how it was run: as §4
[12] = system: Cryptococcus neoformans; experiment: Synergistic antifungal activity against Cryptococcus neoformans H99 in presence of 1.25 ug/ml fluconazole after 48 hrs by checker board assay; assay type: functional, organism-based; settings: var grubii H99 
[13] = system: Cryptococcus neoformans; experiment: Synergistic antifungal activity against Cryptococcus neoformans H99 assessed as FIC index in presence of fluconazole; assay type: functional, var grubii H99; how it was run: as §5

| IC50 [1] | IC50 [3] | SMILES | IC50 [2] | IC50 [4] | further results |
| --- | --- | --- | --- | --- | --- |
|  |  | C=CC[C@@H]1/C=C(\C)C[C@H](C)C[C@H](OC)[C@H]2O[C@@](O)(CC(=O)N3CCCC[C@H]3C(=O)O[C@H](/C(C)=C/[C@@H]3CC[C@@H](O)[C@H](O)C3)[C@H](C)[C@@H](O)CC1=O)[C@H](C)C[C@@H]2OC |  |  | IC50 [8]: 15.1 ng/mL (≈ 0.0194 µM); IC50 [9]: 0.154 µg/mL (≈ 0.198 µM); IC50 [10]: 29.8 µg/mL (≈ 38.4 µM); IC50 [11]: 2.8 µg/mL (≈ 3.6 µM) |
|  |  | CC[C@@H]1/C=C(\C)C[C@H](C)C[C@H](OC)[C@H]2O[C@@](O)(C(=O)C(=O)N3CCCC[C@H]3C(=O)O[C@H](/C(C)=C/[C@@H]3CC[C@@H](O)[C@H](OC)C3)[C@H](C)[C@@H](O)CC1=O)[C@H](C)C[C@@H]2OC [ASCOMYCIN] |  |  | fractional inhibitory concentration index (FICI) [5]: 0.5 |
| 12.2 µg/mL (≈ 15.7 µM) | 0.027 µg/mL (≈ 0.0347 µM) | CC[C@@H]1/C=C(\C)C[C@H](C)C[C@H](OC)[C@H]2O[C@@](O)(C(=O)C(=O)N3CCCC[C@H]3C(=O)O[C@H](/C(C)=C/[C@@H]3CC[C@@H](O)[C@H](O)C3)[C@H](C)[C@@H](O)CC1=O)[C@H](C)C[C@@H]2OC | 0.00327 µg/mL (≈ 0.00421 µM) | 0.079 µg/mL (≈ 0.102 µM) |  |
|  |  | C=CC[C@@H]1/C=C(\C)C[C@H](C)C[C@H](OC)[C@H]2O[C@@](O)(CC(=O)N3CCCC[C@H]3C(=O)O[C@H](/C(C)=C/[C@@H]3CC[C@@H](O)[C@H](OC)C3)[C@H](C)[C@@H](O)CC1=O)[C@H](C)C[C@@H]2OC |  |  | IC50 [8]: 0.513 ng/mL (≈ 0.000649 µM); IC50 [9]: 0.036 µg/mL (≈ 0.0456 µM); IC50 [10]: 24.2 µg/mL (≈ 30.6 µM); IC50 [11]: 0.963 µg/mL (≈ 1.22 µM) |
| > 50 µg/mL | 8.85 µg/mL (≈ 11.4 µM) | CCC[C@@H]1/C=C(\C)C[C@H](C)C[C@H](OC)[C@H]2O[C@@](O)(CC(=O)N3CCCC[C@H]3C(=O)O[C@H](/C(C)=C/[C@@H]3CC[C@@H](O)[C@H](O)C3)[C@H](C)[C@@H](O)CC1=O)[C@H](C)C[C@@H]2OC | 0.0459 µg/mL (≈ 0.059 µM) | 4.26 µg/mL (≈ 5.48 µM) |  |
| > 50 µg/mL | 221 µg/mL (≈ 290 µM) | C=CC[C@@H]1/C=C(\C)C[C@H](C)C[C@H](OC)[C@H]2O[C@@](O)(CC(=O)N3CCC[C@H]3C(=O)O[C@H](/C(C)=C/[C@@H]3CC[C@@H](O)[C@H](O)C3)[C@H](C)[C@@H](O)CC1=O)[C@H](C)C[C@@H]2OC | 0.886 µg/mL (≈ 1.16 µM) | 3440 µg/mL (≈ 4520 µM) |  |
|  |  | C=CC[C@@H]1/C=C(\C)C[C@H](C)C[C@H](OC)[C@H]2O[C@@](O)(C(=O)C(=O)N3CCCC[C@H]3C(=O)O[C@H](/C(C)=C/[C@@H]3CC[C@@H](O)[C@H](OC)C3)[C@H](C)[C@@H](O)CC1=O)[C@H](C)C[C@@H]2OC [TACROLIMUS ANHYDROUS] |  |  | IC50 [8]: 0.027 ng/mL (≈ 3.36e-05 µM); IC50 [9]: 0.001 µg/mL (≈ 0.00124 µM); IC50 [10]: 0.015 µg/mL (≈ 0.0187 µM); IC50 [11]: 0.005 µg/mL (≈ 0.00622 µM); fractional inhibitory concentration index (FICI) [13]: 0.38 |
| > 50 µg/mL | 54.5 µg/mL (≈ 72.7 µM) | CO[C@H]1C[C@@H](C)C/C(C)=C/[C@@H](C)C(=O)C[C@H](O)[C@@H](C)[C@@H](/C(C)=C/[C@@H]2CC[C@@H](O)[C@H](O)C2)OC(=O)[C@@H]2CCCCN2C(=O)C[C@]2(O)O[C@H]1[C@@H](OC)C[C@H]2C | 3.38 µg/mL (≈ 4.5 µM) | 837 µg/mL (≈ 1120 µM) |  |
|  |  | C=CC[C@@H]1/C=C(\C)C[C@H](C)C[C@H](OC)[C@H]2O[C@@](O)(C(=O)C(=O)N3CCCC[C@H]3C(=O)O[C@H](/C(C)=C/[C@@H]3CC[C@@H](O)[C@H](O)C3)[C@H](C)[C@@H](O)CC1=O)[C@H](C)C[C@@H]2OC |  |  | IC50 [8]: 0.246 ng/mL (≈ 0.000311 µM); IC50 [9]: 0.005 µg/mL (≈ 0.00633 µM); IC50 [10]: 0.165 µg/mL (≈ 0.209 µM); IC50 [11]: 0.106 µg/mL (≈ 0.134 µM) |
| 0.415 µg/mL (≈ 0.524 µM) | 0.033 µg/mL (≈ 0.0417 µM) | CCC[C@@H]1/C=C(\C)C[C@H](C)C[C@H](OC)[C@H]2O[C@@](O)(C(=O)C(=O)N3CCCC[C@H]3C(=O)O[C@H](/C(C)=C/[C@@H]3CC[C@@H](O)[C@H](O)C3)[C@H](C)[C@@H](O)CC1=O)[C@H](C)C[C@@H]2OC | 0.00172 µg/mL (≈ 0.00218 µM) | 0.059 µg/mL (≈ 0.0745 µM) |  |
| 14.1 µg/mL (≈ 17.8 µM) | 0.151 µg/mL (≈ 0.191 µM) | CCC[C@@H]1/C=C(\C)C[C@H](C)C[C@H](OC)[C@H]2O[C@@](O)(CC(=O)N3CCCC[C@H]3C(=O)O[C@H](/C(C)=C/[C@@H]3CC[C@@H](O)[C@H](OC)C3)[C@H](C)[C@@H](O)CC1=O)[C@H](C)C[C@@H]2OC | 0.0255 µg/mL (≈ 0.0323 µM) | 0.817 µg/mL (≈ 1.03 µM) |  |

| SMILES | IC50 [1] | IC50 [3] | IC50 [2] | IC50 [4] | further results |
| --- | --- | --- | --- | --- | --- |
| CC[C@@H]1/C=C(\C)C[C@H](C)C[C@H](OC)[C@H]2O[C@@](O)(CC(=O)N3CCCC[C@H]3C(=O)O[C@H](/C(C)=C/[C@@H]3CC[C@@H](O)[C@H](OC)C3)[C@H](C)[C@@H](O)CC1=O)[C@H](C)C[C@@H]2OC | 7.82 µg/mL (≈ 10.1 µM) | 0.355 µg/mL (≈ 0.456 µM) | 0.025 µg/mL (≈ 0.0321 µM) | 0.662 µg/mL (≈ 0.851 µM) | fractional inhibitory concentration index (FICI) [5]: 0.19; Activity [6]: inactive; IC50 [7]: 0.031 µg/mL |
| CC[C@@H]1/C=C(\C)C[C@H](C)C[C@H](OC)[C@H]2O[C@@](O)(CC(=O)N3CCCC[C@H]3C(=O)O[C@H](/C(C)=C/[C@@H]3CC[C@@H](O)[C@H](O)C3)[C@H](C)[C@@H](O)CC1=O)[C@H](C)C[C@@H]2OC | 307 µg/mL (≈ 402 µM) | 3.3 µg/mL (≈ 4.32 µM) | 0.258 µg/mL (≈ 0.338 µM) | 2.85 µg/mL (≈ 3.73 µM) | fractional inhibitory concentration index (FICI) [5]: 0.19; IC50 [12]: 0.0625 µg/mL; Activity [6]: inactive |
| CO[C@H]1C[C@@H](C)C/C(C)=C/[C@@H](C)C(=O)C[C@H](O)[C@@H](C)[C@@H](/C(C)=C/[C@@H]2CC[C@@H](O)[C@H](OC)C2)OC(=O)[C@@H]2CCCCN2C(=O)C[C@]2(O)O[C@H]1[C@@H](OC)C[C@H]2C | 230 µg/mL (≈ 302 µM) | 2.47 µg/mL (≈ 3.23 µM) | 1.98 µg/mL (≈ 2.6 µM) | 6.07 µg/mL (≈ 7.95 µM) | fractional inhibitory concentration index (FICI) [5]: 0.5; IC50 [12]: 0.125 µg/mL; Activity [6]: inactive |
